According to ChEMBL document CHEMBL1153836, “Effects of human immunodeficiency virus protease inhibitors on the intestinal absorption of tenofovir disoproxil fumarate in vitro” (Antimicrob Agents Chemother, 2007):
Activity calls are given as the source filed them. The calls are words filed in the database; no cut-off is given here.

Tests used:
Caco-2 [1] = experiment: Increase in P-glycoprotein-mediated tenofovir disoproxil fumarate permeation from apical to basolateral side of human Caco-2 cells at 20 uM; assay type: cell-based
In short: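 Caco-2 monolayers were preincubated 30 min with 20 µM PI in transport buffer, then given fresh buffer with inhibitor plus TDF on the apical side. […] Duplicates; mean ± SD of three independent experiments.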

Homo sapiens [2] = organism: Homo sapiens; experiment: Inhibition of esterase mediated-hydrolysis of tenofovir disoproxil fumarate in human intestinal sub cellular fraction S9 at 2 uM after 30 mins
In short: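 Reactions were stopped at 30 and 60 min with 67% acetonitrile, and TDF was measured by LC/MS/MS. Degradation rate came from a single-exponential fit, expressed as percent inhibition versus DMSO. Duplicates; three to six independent experiments.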

[3] = target: T1, MDR1 (ABCB1, P-glycoprotein) (Homo sapiens, UniProt P08183); experiment: Inhibition of human MDR1-dependent accumulation of calcein-AM expressed in MDCK2 cells at 50 uM; assay type: cell-based, MDCK-II; design: activity at 50 µM: scale not given: the % may be the effect or the level left; details: MDCK2 cells expressing human MDR1, probe calcein-AM
T1 sequence (P08183 whole entry): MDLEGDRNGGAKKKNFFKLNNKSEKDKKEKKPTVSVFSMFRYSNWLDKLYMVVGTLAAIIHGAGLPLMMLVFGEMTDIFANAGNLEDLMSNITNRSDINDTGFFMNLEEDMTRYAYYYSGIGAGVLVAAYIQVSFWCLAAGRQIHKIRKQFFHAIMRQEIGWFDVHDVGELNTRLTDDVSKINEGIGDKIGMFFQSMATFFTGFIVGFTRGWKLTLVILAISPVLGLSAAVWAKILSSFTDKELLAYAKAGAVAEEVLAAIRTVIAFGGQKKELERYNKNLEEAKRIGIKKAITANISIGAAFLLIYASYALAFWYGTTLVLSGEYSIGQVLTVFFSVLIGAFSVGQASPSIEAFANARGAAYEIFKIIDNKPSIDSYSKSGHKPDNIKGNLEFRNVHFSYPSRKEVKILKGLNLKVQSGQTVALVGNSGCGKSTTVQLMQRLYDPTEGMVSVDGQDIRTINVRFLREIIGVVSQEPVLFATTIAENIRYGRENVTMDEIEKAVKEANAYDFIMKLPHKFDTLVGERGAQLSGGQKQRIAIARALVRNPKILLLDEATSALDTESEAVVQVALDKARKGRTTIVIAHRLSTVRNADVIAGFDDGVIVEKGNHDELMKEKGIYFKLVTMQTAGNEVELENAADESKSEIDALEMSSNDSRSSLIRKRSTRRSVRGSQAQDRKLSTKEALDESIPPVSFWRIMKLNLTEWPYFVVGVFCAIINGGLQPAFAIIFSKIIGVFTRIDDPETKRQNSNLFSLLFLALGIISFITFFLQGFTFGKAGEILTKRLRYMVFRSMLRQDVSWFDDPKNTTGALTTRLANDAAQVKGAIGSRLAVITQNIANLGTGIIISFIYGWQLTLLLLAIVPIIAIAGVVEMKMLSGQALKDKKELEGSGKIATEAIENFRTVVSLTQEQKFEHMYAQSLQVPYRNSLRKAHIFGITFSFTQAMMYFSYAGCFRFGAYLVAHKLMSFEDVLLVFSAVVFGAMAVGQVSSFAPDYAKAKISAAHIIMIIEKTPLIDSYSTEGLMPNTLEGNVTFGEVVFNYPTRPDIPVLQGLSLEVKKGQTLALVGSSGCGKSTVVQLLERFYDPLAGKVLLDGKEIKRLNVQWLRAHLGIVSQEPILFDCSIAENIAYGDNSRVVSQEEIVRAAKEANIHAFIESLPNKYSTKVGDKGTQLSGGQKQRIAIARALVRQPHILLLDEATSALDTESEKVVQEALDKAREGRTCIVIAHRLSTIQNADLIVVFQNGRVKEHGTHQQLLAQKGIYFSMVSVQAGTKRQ
In short: (§1)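 Parental and MDR1-transfected MDCKII cells received calcein-AM together with PI (seven twofold dilutions from 50 µM, no serum proteins). Intracellular calcein fluorescence was read in a 96-well format. Percent increase in fluorescence was fitted to a hyperbolic curve for IC50. Duplicates; 3–10 independent assays.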

[4] = target: ATP-dependent translocase ABCB1 (Homo sapiens, UniProt P08183); experiment: Inhibition of human MDR1-dependent accumulation of calcein-AM expressed in MDCK2 cells; assay type: cell-based, MDCK-II; details: for Activity: human, mdck-ii; in short: as §1
Sequence of ATP-dependent translocase ABCB1 (P08183 whole entry): as above

Homo sapiens [5] = experiment: Effect on tenofovir disoproxil fumarate metabolism in ritonavir booster drug treated healthy human assessed as change in plasma AUC of tenofovir at 300 mg, po, BID co-administered with 300 mg once daily dose of tenofovir disoproxil fumarate; assay type: ADME, organism-based; details: in vivo
Homo sapiens [6] = experiment: Effect on tenofovir disoproxil fumarate metabolism in ritonavir booster drug treated healthy human assessed as change in plasma Cmax of tenofovir at 300 mg, po, BID co-administered with 300 mg once daily dose of tenofovir disoproxil fumarate; assay type: ADME, organism-based; details: in vivo
Homo sapiens [7] = experiment: Effect on tenofovir disoproxil fumarate metabolism in ritonavir booster drug treated healthy human assessed as change in plasma Cmin of tenofovir at 300 mg, po, BID co-administered with 300 mg once daily dose of tenofovir disoproxil fumarate; assay type: ADME, organism-based; details: in vivo
Homo sapiens [8] = experiment: Effect on tenofovir disoproxil fumarate metabolism in ritonavir booster drug treated healthy human assessed as change in plasma Cmax of tenofovir at 800 mg, po, TID co-administered with 300 mg once daily dose of tenofovir disoproxil fumarate; assay type: ADME, organism-based; details: in vivo
Homo sapiens [9] = experiment: Effect on tenofovir disoproxil fumarate metabolism in ritonavir booster drug treated healthy human assessed as change in plasma AUC of tenofovir at 300 mg, po, QD co-administered with 300 mg once daily dose of tenofovir disoproxil fumarate; assay type: ADME, organism-based; details: in vivo
Homo sapiens [10] = experiment: Effect on tenofovir disoproxil fumarate metabolism in ritonavir booster drug treated healthy human assessed as change in plasma Cmax of tenofovir at 300 mg, po, QD co-administered with 300 mg once daily dose of tenofovir disoproxil fumarate; assay type: ADME, organism-based; details: in vivo
Homo sapiens [11] = experiment: Effect on tenofovir disoproxil fumarate metabolism in ritonavir booster drug treated healthy human assessed as change in plasma Cmin of tenofovir at 300 mg, po, QD co-administered with 300 mg once daily dose of tenofovir disoproxil fumarate; assay type: ADME, organism-based; details: in vivo
Caco-2 [12] = experiment: Ratio of permeability from basolateral to apical side over apical to basolateral side in human Caco-2 cells at 1 uM; assay type: ADME, cell-based; details: caco-2, 1 µM
In short: (§2)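 Confluent Caco-2 monolayers dosed with TDF (1–1,000 µM) on the apical or basolateral side at 37°C, 5% CO2. […] Efflux ratio = B-to-A Papp / A-to-B Papp. Two independent experiments in duplicate.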

Caco-2 [13] = experiment: Ratio of permeability from basolateral to apical side over apical to basolateral side in human Caco-2 cells at 1000 uM; assay type: ADME, cell-based; details: caco-2, 1000 µM; in short: as §2
Caco-2 [14] = experiment: Increase in P-glycoprotein-mediated forward permeation of tenofovir disoproxil fumarate in human Caco-2 cells at 10 uM; assay type: cell-based
Caco-2 [15] = experiment: Increase in P-glycoprotein-mediated forward permeation of tenofovir disoproxil fumarate in human Caco-2 cells at 2 uM; assay type: cell-based
Homo sapiens [16] = organism: Homo sapiens; experiment: Inhibition of esterase mediated-hydrolysis of tenofovir disoproxil fumarate in human intestinal sub cellular fraction S9 assessed as rate of tenofovir disoproxil fumarate degradation at 10 uM after 30 mins
In short: (§3)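 Human intestinal S9 at 1 mg/ml protein; TDF 2 µM incubated with or without inhibitor (10, 50 or 100 µM) at 37°C in duplicate. Reactions were stopped at 30 and 60 min with 67% acetonitrile, protein removed by centrifugation, and TDF measured by LC/MS/MS. The degradation rate came from a single-exponential-decay fit.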

Homo sapiens [17] = organism: Homo sapiens; experiment: Inhibition of esterase mediated-hydrolysis of tenofovir disoproxil fumarate in human intestinal sub cellular fraction S9 assessed as rate of tenofovir disoproxil fumarate degradation at 50 uM after 30 mins; in short: as §3
Homo sapiens [18] = organism: Homo sapiens; experiment: Inhibition of esterase mediated-hydrolysis of tenofovir disoproxil fumarate in human intestinal sub cellular fraction S9 assessed as rate of tenofovir disoproxil fumarate degradation at 100 uM after 30 mins; in short: as §3
Homo sapiens [19] = experiment: Effect on tenofovir disoproxil fumarate metabolism in ritonavir booster drug treated HIV infected patient assessed as change in plasma AUC of tenofovir at 400 mg, po, BID co-administered with 300 mg once daily dose of tenofovir disoproxil fumarate; assay type: ADME, organism-based; details: in vivo
Homo sapiens [20] = experiment: Effect on tenofovir disoproxil fumarate metabolism in HIV infected patient assessed as change in plasma Cmax of tenofovir at 400 mg, po, BID co-administered with 300 mg once daily dose of tenofovir disoproxil fumarate; assay type: ADME, organism-based; details: in vivo
Homo sapiens [21] = experiment: Effect on tenofovir disoproxil fumarate metabolism in HIV infected patient assessed as change in plasma Cmin of tenofovir at 400 mg, po, BID co-administered with 300 mg once daily dose of tenofovir disoproxil fumarate; assay type: ADME, organism-based; details: in vivo
[22] = target: T1, MDR1 (ABCB1, P-glycoprotein); experiment: Inhibition of human MDR1-dependent accumulation of calcein-AM expressed in MDCK2 cells at 20 uM; assay type: cell-based, MDCK-II; details: MDCK2 cells expressing human MDR1, probe calcein-AM
Homo sapiens [23] = experiment: Effect on tenofovir disoproxil fumarate metabolism in ritonavir booster drug treated healthy human assessed as change in plasma AUC of tenofovir at 1400 mg, po, BID co-administered with 300 mg once daily dose of tenofovir disoproxil fumarate; assay type: ADME, organism-based; details: in vivo
Homo sapiens [24] = experiment: Effect on tenofovir disoproxil fumarate metabolism in ritonavir booster drug treated healthy human assessed as change in plasma Cmax of tenofovir at 700 mg, po, BID co-administered with 300 mg once daily dose of tenofovir disoproxil fumarate; assay type: ADME, organism-based; details: in vivo
Homo sapiens [25] = experiment: Effect on tenofovir disoproxil fumarate metabolism in ritonavir booster drug treated healthy human assessed as change in plasma Cmax of tenofovir at 1400 mg, po, BID co-administered with 300 mg once daily dose of tenofovir disoproxil fumarate; assay type: ADME, organism-based; details: in vivo
Homo sapiens [26] = experiment: Effect on tenofovir disoproxil fumarate metabolism in ritonavir booster drug treated healthy human assessed as change in plasma Cmin of tenofovir at 1400 mg, po, BID co-administered with 300 mg once daily dose of tenofovir disoproxil fumarate; assay type: ADME, organism-based; details: in vivo
Homo sapiens [27] = experiment: Effect on tenofovir disoproxil fumarate metabolism in ritonavir booster drug treated healthy human assessed as change in plasma AUC of tenofovir at 1000 mg, po, BID co-administered with 300 mg once daily dose of tenofovir disoproxil fumarate; assay type: ADME, organism-based; details: in vivo
Homo sapiens [28] = experiment: Effect on tenofovir disoproxil fumarate metabolism in ritonavir booster drug treated healthy human assessed as change in plasma Cmax of tenofovir at 1000 mg, po, BID co-administered with 300 mg once daily dose of tenofovir disoproxil fumarate; assay type: ADME, organism-based; details: in vivo
Homo sapiens [29] = experiment: Effect on tenofovir disoproxil fumarate metabolism in ritonavir booster drug treated healthy human assessed as change in plasma Cmin of tenofovir at 1000 mg, po, BID co-administered with 300 mg once daily dose of tenofovir disoproxil fumarate; assay type: ADME, organism-based; details: in vivo
Homo sapiens [30] = experiment: Effect on tenofovir disoproxil fumarate metabolism in ritonavir booster drug treated healthy human assessed as change in plasma Cmax of tenofovir at 500 mg, po, BID co-administered with 300 mg once daily dose of tenofovir disoproxil fumarate; assay type: ADME, organism-based; details: in vivo
Homo sapiens [31] = experiment: Effect on tenofovir disoproxil fumarate metabolism in ritonavir booster drug treated healthy human assessed as change in plasma Cmax of tenofovir at 750 mg, po, BID co-administered with 300 mg once daily dose of tenofovir disoproxil fumarate; assay type: ADME, organism-based; details: in vivo
Homo sapiens [32] = experiment: Effect on tenofovir disoproxil fumarate metabolism in ritonavir booster drug treated healthy human assessed as change in plasma Cmin of tenofovir at 1250 mg, po, BID co-administered with 300 mg once daily dose of tenofovir disoproxil fumarate; assay type: ADME, organism-based; details: in vivo

## CC(C)c1nc(CN(C)C(=O)N[C@H](C(=O)N[C@@H](Cc2ccccc2)C[C@H](O)[C@H](Cc2ccccc2)NC(=O)OCc2cncs2)C(C)C)cs1
Caco-2 [1]
  Activity: Active
Homo sapiens [2]
  Activity: Active

## CC(C)CN(C[C@@H](O)[C@H](Cc1ccccc1)NC(=O)O[C@H]1CO[C@H]2OCC[C@H]21)S(=O)(=O)c1ccc(N)cc1
[3]; read-out: Activity
  activity at 50 µM: 15%
[4]
  IC50: > 100 µM
Homo sapiens [5]
  Activity: 22%
Homo sapiens [6]
  Activity: 24%
Homo sapiens [7]
  Activity: 37%
Homo sapiens [2]
  inhibition: < 40%

## CC(C)(C)NC(=O)[C@@H]1CN(Cc2cccnc2)CCN1C[C@@H](O)C[C@@H](Cc1ccccc1)C(=O)N[C@H]1c2ccccc2C[C@H]1O.O
[3]
  inhibition at 50 µM: ≤ 25%
Homo sapiens [8]
  Activity: 14%
Homo sapiens [2]
  inhibition: < 40%

## CC(C)CN(C[C@@H](O)[C@H](Cc1ccccc1)NC(=O)O[C@H]1CCOC1)S(=O)(=O)c1ccc(N)cc1
[3]
  inhibition at 50 µM: ≤ 25%
Homo sapiens [2]
  Activity: Active

## COC(=O)N[C@H](C(=O)N[C@@H](Cc1ccccc1)[C@@H](O)CN(Cc1ccc(-c2ccccn2)cc1)NC(=O)[C@@H](NC(=O)OC)C(C)(C)C)C(C)(C)C [ATAZANAVIR]
Caco-2 [1]
  Activity: Active
[4]
  IC50: 67.8 µM
  Activity: Dose-dependent effect
Homo sapiens [9]
  Activity: 37%
Homo sapiens [10]
  Activity: 34%
Homo sapiens [11]
  Activity: 29%
Homo sapiens [2]
  Activity: Active

## CC(C)OC(=O)OCOP(=O)(CO[C@H](C)Cn1cnc2c(N)ncnc21)OCOC(=O)OC(C)C.O=C(O)/C=C/C(=O)O [TENOFOVIR DISOPROXIL FUMARATE]
Caco-2 [12]
  Ratio: 25
Caco-2 [13]
  Ratio: 2.6
Caco-2 [14]
  fold change (FC): 1.4
Caco-2 [15]
  fold change (FC): 2.5
Homo sapiens [16]
  Activity: 0.021 min⁻¹
Homo sapiens [17]
  Activity: 0.016 min⁻¹
Homo sapiens [18]
  Activity: 0.012 min⁻¹

## Cc1cccc(C)c1OCC(=O)N[C@@H](Cc1ccccc1)[C@@H](O)C[C@H](Cc1ccccc1)NC(=O)[C@H](C(C)C)N1CCCNC1=O [LOPINAVIR]
Caco-2 [1]
  Activity: Active
Caco-2 [15]
  Activity: 100%
[4]
  Activity: Dose-dependent effect
Homo sapiens [19]
  Activity: 32%
Homo sapiens [20]
  Activity: 15%
Homo sapiens [21]
  Activity: 51%
Homo sapiens [2]
  Activity: Active
[22]
  inhibition at 20 µM: 50%

## CC(C)CN(C[C@@H](OP(=O)(O)O)[C@H](Cc1ccccc1)NC(=O)O[C@H]1CCOC1)S(=O)(=O)c1ccc(N)cc1 [FOSAMPRENAVIR]
Homo sapiens [23]
  Activity: -15%
Homo sapiens [24]
  Activity: -18%
Homo sapiens [25]
  Activity: -25%
Homo sapiens [26]
  Activity: -12%

## CC(C)(C)NC(=O)[C@@H]1C[C@@H]2CCCC[C@@H]2CN1C[C@@H](O)[C@H](Cc1ccccc1)NC(=O)[C@H](CC(N)=O)NC(=O)c1ccc2ccccc2n1
Caco-2 [1]
  Activity: Active
[4]
  Activity: Dose-dependent effect
Homo sapiens [27]
  Activity: 14%
Homo sapiens [28]
  Activity: 15%
Homo sapiens [29]
  Activity: 23%
Homo sapiens [2]
  Activity: Active

## Cc1nc(COc2ccc(C[C@H](NC(=O)O[C@H]3CO[C@H]4OCC[C@H]43)[C@H](O)CN(CC(C)C)S(=O)(=O)c3ccc4c(c3)OCO4)cc2)cs1 [BRECANAVIR]
[4]
  IC50: 24.1 µM
  Activity: Dose-dependent effect
Homo sapiens [5]
  Activity: 32%
Homo sapiens [6]
  Activity: 24%
Homo sapiens [2]
  inhibition: Active
[22]
  inhibition at 20 µM: 50%

## CCC[C@@]1(CCc2ccccc2)CC(O)=C([C@H](CC)c2cccc(NS(=O)(=O)c3ccc(C(F)(F)F)cn3)c2)C(=O)O1
Homo sapiens [30]
  Activity: -23%
Homo sapiens [31]
  Activity: -38%

## Cc1c(O)cccc1C(=O)N[C@@H](CSc1ccccc1)[C@H](O)CN1C[C@H]2CCCC[C@H]2C[C@H]1C(=O)NC(C)(C)C
[4]
  Activity: Dose-dependent effect
Homo sapiens [32]
  Activity: 9%
Homo sapiens [2]
  Activity: Active
[22]
  inhibition at 20 µM: 50%
